# Source: PubChem BioAssay (The Scripps Research Institute Molecular Screening Center)
# The list is not random: actives were taken first. Their share in the collection is about 1.9%.
# Tn7 DDE FP – inhibitors of Tn7 peptide binding to human fibrin DD(E) | FP displacement of FITC-Tn7 peptide from fibrin DD(E); 0% = median of compound wells per plate | inhibition, % at 8.3 µM | actives 0.13% (n = 370,000);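 active means inhibition above the mean of compounds falling within the control limits plus 3 SD of them, cut at about 14% in these data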
#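 assay system = human clot-derived fibrin DD(E) complex | quantity = Fibrin-DD(E) at 2 µM final | timing = 10 min preincubation, 3 h with tracer, room temperature | signal = fluorescence polarization | measure = percent inhibition | benchmarks = high control wells with 10 µM unlabelled Aha-Tn7 peptide (full inhibition) | replicates = singlicate testing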
# MBD2 DNA inh – MBD2-methylated oligo binding inhibition | Q9UBB5 | TR-FRET, MBD2 binding to methylated oligonucleotide | inhibition, % at 4.4 µM | actives 0.31% (n = 370,000); in the data active means inhibition above about 13%
# Target sequence (Q9UBB5 whole entry, looked up): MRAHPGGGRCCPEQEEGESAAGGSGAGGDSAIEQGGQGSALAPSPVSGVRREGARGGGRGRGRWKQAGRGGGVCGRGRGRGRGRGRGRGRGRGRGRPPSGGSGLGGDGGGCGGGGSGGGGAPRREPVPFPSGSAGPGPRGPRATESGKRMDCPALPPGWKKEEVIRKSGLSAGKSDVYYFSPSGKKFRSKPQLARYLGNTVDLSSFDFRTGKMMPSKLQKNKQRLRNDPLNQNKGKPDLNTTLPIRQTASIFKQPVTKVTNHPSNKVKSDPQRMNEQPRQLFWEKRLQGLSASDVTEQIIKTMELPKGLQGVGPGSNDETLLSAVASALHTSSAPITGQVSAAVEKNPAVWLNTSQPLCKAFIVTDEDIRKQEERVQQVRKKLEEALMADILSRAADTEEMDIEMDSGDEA
# LEDGF integ inh – blocks HIV-1 LEDGF/p75-dependent DNA integration. TR-FRET IN-LEDGF/p75 DNA integration, Eu/Cy5. AID 743269. actives 0.64% (n = 370,000). inhibition, % at 3.7 µM;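 active means inhibition above the screen-wide mean plus 3 SD, cut at about 13% in these data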;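 further: signal is the Cy5 over europium emission ratio at 671 and 618 nm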
# TDP2 inh – TDP2 (human) inhibition, absorbance primary screen; recombinant TDP2, T5PNP hydrolysis, p-nitrophenol absorbance 415 nm; inhibition, % at 12.8 µM; actives 0.34% (n = 370,000); AID 720702;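 active means inhibition above the mean of all tested compounds plus 3 SD, set per campaign, cut at about 25% in these data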
#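 Test system: human TDP2 enzyme; Input: 120 nM TDP2 per well; Buffer or medium: Mg2+-containing Tris-HCl buffer, pH 7.5; Reagent: 5 mM T5PNP; Dosing: 12.8 µM single point, 1% DMSO; Incubation: reaction 2 h, 37 °C; Detection: p-Nitrophenol epi absorbance; Read-out: % inhibition relative to enzyme-containing and enzyme-free wells; Replicates: single well per compound.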
# UHRF1 binding – UHRF1 methyl-DNA binding inhibition. Q96T88. UHRF1 binding to methylated oligo, TR-FRET. inhibition, % at 4.4 µM. actives 0.75% (n = 370,000). AID 687016; in the data active means inhibition above about 21%;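 further: UHRF1 SRA domain binding a hemimethylated CpG hairpin DNA probe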
# DDE Tn6 FP inh – disrupts Tn6 cyclic peptide binding to fibrin D-Dimer-E complex | actives 0.21% (n = 370,000) | Fibrin DD(E) TRITC-Tn6 fluorescence polarization displacement | P02675 | inhibition, % at 8.3 µM;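 active means inhibition above a per-campaign cutoff: mean of compounds within control limits plus 3 SD, cut at about 15% in these data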
# TDP2 confirm – confirmation of human TDP2 inhibitors. shares compounds with TDP2 inh. recombinant human TDP2, absorbance read-out. inhibition, % at 12.8 µM. actives 22% (n = 1,100). AID 743263; in the data active means inhibition above about 25%
# A number is an active result; 0 = inactive; - = no result shown.
SMILES,Tn7 DDE FP,MBD2 DNA inh,LEDGF integ inh,TDP2 inh,UHRF1 binding,DDE Tn6 FP inh,TDP2 confirm
CSC1=Nc2ccccc2N=C(N2CCCC2)C1,0,0,0,0,0,0,-
CC(=NNc1cc(C)c2ccccc2n1)c1ccccn1,0,0,0,0,0,0,-
Cc1ccc(NC2=C(NCCO)C(=O)c3ccccc3C2=O)cc1,0,0,0,43.5,0,0,39.5
CCOC(=O)N1CCN(C2=C(NS(=O)(=O)c3ccccc3)C(=O)c3ccccc3C2=O)CC1,0,0,21.6,64.3,0,0,0
C/C(=N\NC(=O)CNC(=O)c1ccc(Br)cc1)c1ccco1,0,0,0,36.4,0,0,0
CCOC(=O)c1sc2nc(C)nc(NCc3ccccc3OC)c2c1C,0,0,0,0,0,0,-
CCc1ccccc1NC(=O)CC(=O)Nc1ccccc1CC,0,0,0,0,0,0,-
CCN1CCN(C2=C(NS(=O)(=O)c3ccc(Br)cc3)C(=O)c3ccccc3C2=O)CC1,0,0,0,28.2,0,0,0
O=C(NCC(c1ccco1)N1CCOCC1)c1c(F)cccc1F (centres undefined),0,0,0,25,0,0,0
COc1cc(C(=O)NC(=S)N(C)Cc2ccccc2)cc(OC)c1OC,0,0,0,0,0,0,-
CCN(CC)c1ccc(/C=C2\C(=O)N(c3nnc(C)c(=O)[nH]3)N=C2C)cc1,0,0,0,26,0,0,0
O=C(NCc1ccc(Cl)cc1)C1CCCN(c2ncccn2)C1 (centres undefined),0,0,0,0,0,0,-
COc1ncccc1C(=O)Nc1c(-c2ccccc2)[nH][nH]c1=O,0,0,0,0,0,0,-
CCOc1cc(/C=N/n2cnnc2)ccc1OCC(=O)Nc1ccccc1OC,0,0,0,0,0,0,-
Cc1ccc(S(=O)(=O)N2O[C@@H](c3ccccc3)C[C@H]2CON2C(C)(C)CCCC2(C)C)cc1,0,0,0,0,0,0,-
CCn1cc(C(=O)N2CCN(c3ccc(F)cc3)CC2)c(=O)c2ccc(C)nc21,0,0,0,0,0,0,-
Cc1cnc(C2OCCO2)c2cccc(N)c12,0,0,0,30.2,0,0,43.8
CC12CCC(=O)N1C(C(=O)Nc1ccc(Br)cc1Cl)CS2 (centres undefined),0,0,0,0,0,0,-
Cc1ccc(S(=O)(=O)/N=C2/NC(=O)/C(=C/c3ccccc3)S2)cc1,0,0,0,28.6,0,0,0
COc1ccc(C(=O)NCc2ccccc2OC)cc1,0,0,0,0,0,0,-
Cn1cccc1[C@]1(O)C(=O)Nc2ccc(F)cc21,0,0,0,0,0,0,-
CC(C)(C)OC(=O)N[C@H]1C=C[C@@H](CC(=O)OCC(F)(F)F)C1,0,0,0,0,0,0,-
O=C(N/N=C/c1sc(=O)[nH]c1-[n+]1ccccc1)c1ccccc1[O-],0,0,0,0,0,0,-
CC(CCc1ccccc1)NC(=O)CNC(=O)N1CC(=O)Nc2ccccc21 (centres undefined),0,0,0,25.1,0,0,0
O=C(NC1CCCC1)C(c1ccc(N2CCOCC2)cc1)N(Cc1ccccc1)C(=O)c1ccco1 (centres undefined),0,0,0,32.2,0,0,0
O=C1C(NS(=O)(=O)c2cccs2)=C(N2CCN(Cc3ccccc3)CC2)C(=O)c2ccccc21,0,0,0,39.6,0,0,0
O=C(C1=C(O)C(=O)N(CC2CCCO2)C1c1cccc(O)c1)c1ccco1 (centres undefined),0,0,0,27,0,0,0
CCOC(=O)[C@]12CCCC=C1N(Cc1ccc(OC)cc1)C(=O)[C@@H]2CC(=O)NCCc1ccccc1OC,0,0,0,0,0,0,-
